Laboratory results published in ChEMBL document CHEMBL4732237, “Discovery of 4-alkoxy-2-aryl-6,7-dimethoxyquinolines as a new class of topoisomerase I inhibitors endowed with potent in vitro anticancer activity” (2021).

Columns and labels:
Assay type in all cases: functional
CCRF-CEM = experiment: Growth inhibition of human CCRF-CEM cells incubated for 48 hrs by sulforhodamine B assay
In short: (§1)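 NCI five-dose screen covering 0.01–100 µM, prepared as 10-fold or ½-log dilutions from DMSO stock. Cells in RPMI 1640 with 5% FBS were exposed for 48 h at 37 °C after 24 h preincubation. Adherent cells were fixed with TCA (final 10%) and suspension cells were settled before fixing. Stain was SRB, read at 515 nm. GI50 = 50% reduction in net protein increase versus control, with Tz taken at drug addition.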

K562 = experiment: Growth inhibition of human K562 cells incubated for 48 hrs by sulforhodamine B assay; in short: as §1
MOLT-4 = experiment: Growth inhibition of human MOLT-4 cells incubated for 48 hrs by sulforhodamine B assay
In short: (§2)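 NCI five-dose screen (0.01–100 µM; five concentrations plus control). Cells grown in RPMI 1640/5% FBS/2 mM L-glutamine and preincubated 24 h, with time-zero plates TCA-fixed. Drug exposure 48 h at 37 °C, followed by SRB protein staining and reading at 515 nm. GI50 is the concentration at [(Ti-Tz)/(C-Tz)]×100 = 50.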

A549 = experiment: Growth inhibition of human A549 cells incubated for 48 hrs by sulforhodamine B assay; in short: as §1
HOP-62 = experiment: Growth inhibition of human HOP-62 cells incubated for 48 hrs by sulforhodamine B assay; in short: as §1
HOP-92 = experiment: Growth inhibition of human HOP-92 cells incubated for 48 hrs by sulforhodamine B assay; in short: as §1
NCI-H226 = experiment: Growth inhibition of human NCI-H226 cells incubated for 48 hrs by sulforhodamine B assay; in short: as §2
NCI-H23 = experiment: Growth inhibition of human NCI-H23 cells incubated for 48 hrs by sulforhodamine B assay; in short: as §2
NCI-H322M = experiment: Growth inhibition of human NCI-H322M cells incubated for 48 hrs by sulforhodamine B assay; in short: as §2
NCI-H522 = experiment: Growth inhibition of human NCI-H522 cells incubated for 48 hrs by sulforhodamine B assay; in short: as §2
COLO 205 = experiment: Growth inhibition of human COLO 205 cells incubated for 48 hrs by sulforhodamine B assay; in short: as §1
HCT-116 = experiment: Growth inhibition of human HCT-116 cells incubated for 48 hrs by sulforhodamine B assay; in short: as §1
HCT-29 = experiment: Growth inhibition of human […] cells incubated for 48 hrs by sulforhodamine B assay; in short: as §1
SW-620 = experiment: Growth inhibition of human SW-620 cells incubated for 48 hrs by sulforhodamine B assay
In short: (§3)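 NCI five-dose assay, with drug stocks in DMSO diluted in medium to five concentrations (10-fold or ½-log series). Cells in RPMI 1640/5% FBS were pre-incubated 24 h, and time-zero plates were TCA-fixed at drug addition. After 48 h at 37 °C, cells were TCA-fixed, SRB-stained and read at 515 nm. GI50 is from [(Ti-Tz)/(C-Tz)]×100 = 50, TGI from Ti = Tz, and LC50 from [(Ti-Tz)/Tz]×100 = -50.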

SF-268 = experiment: Growth inhibition of human SF-268 cells incubated for 48 hrs by sulforhodamine B assay; in short: as §2
SF-295 = experiment: Growth inhibition of human SF-295 cells incubated for 48 hrs by sulforhodamine B assay; in short: as §2
SF-539 = experiment: Growth inhibition of human SF-539 cells incubated for 48 hrs by sulforhodamine B assay; in short: as §2
SNB-19 = experiment: Growth inhibition of human SNB-19 cells incubated for 48 hrs by sulforhodamine B assay; in short: as §2
SNB-75 = experiment: Growth inhibition of human SNB-75 cells incubated for 48 hrs by sulforhodamine B assay; in short: as §2
U-251 = experiment: Growth inhibition of human U-251 cells incubated for 48 hrs by sulforhodamine B assay; in short: as §3
Malme-3M = experiment: Growth inhibition of human Malme-3M cells incubated for 48 hrs by sulforhodamine B assay; in short: as §2
M14 = experiment: Growth inhibition of human M14 cells incubated for 48 hrs by sulforhodamine B assay; in short: as §1
MDA-MB-435 = experiment: Growth inhibition of human MDA-MB-435 cells incubated for 48 hrs by sulforhodamine B assay; in short: as §1
SK-MEL-28 = experiment: Growth inhibition of human SK-MEL-28 cells incubated for 48 hrs by sulforhodamine B assay; in short: as §2
UACC-257 = experiment: Growth inhibition of human UACC-257 cells incubated for 48 hrs by sulforhodamine B assay; in short: as §3
UACC-62 = experiment: Growth inhibition of human UACC-62 cells incubated for 48 hrs by sulforhodamine B assay; in short: as §3
OVCAR-5 = experiment: Growth inhibition of human OVCAR-5 cells incubated for 48 hrs by sulforhodamine B assay; in short: as §2
OVCAR-8 = experiment: Growth inhibition of human OVCAR-8 cells incubated for 48 hrs by sulforhodamine B assay; in short: as §2
NCI/ADR-RES = experiment: Growth inhibition of human NCI/ADR-RES cells incubated for 48 hrs by sulforhodamine B assay; in short: as §2
786-0 = experiment: Growth inhibition of human 786-0 cells incubated for 48 hrs by sulforhodamine B assay; in short: as §1
A498 = experiment: Growth inhibition of human A498 cells incubated for 48 hrs by sulforhodamine B assay; in short: as §3
ACHN = experiment: Growth inhibition of human ACHN cells incubated for 48 hrs by sulforhodamine B assay; in short: as §1
CAKI-1 = experiment: Growth inhibition of human CAKI-1 cells incubated for 48 hrs by sulforhodamine B assay; in short: as §1
SN12C = experiment: Growth inhibition of human SN12C cells incubated for 48 hrs by sulforhodamine B assay; in short: as §2
TK-10 = experiment: Growth inhibition of human TK-10 cells incubated for 48 hrs by sulforhodamine B assay; in short: as §3
UO-31 = experiment: Growth inhibition of human UO-31 cells incubated for 48 hrs by sulforhodamine B assay; in short: as §3
PC-3 = experiment: Growth inhibition of human PC-3 cells incubated for 48 hrs by sulforhodamine B assay; in short: as §2
DU-145 = experiment: Growth inhibition of human DU-145 cells incubated for 48 hrs by sulforhodamine B assay; in short: as §1
MCF7 = experiment: Growth inhibition of human MCF7 cells incubated for 48 hrs by sulforhodamine B assay; in short: as §1
MDA-MB-231 = experiment: Growth inhibition of human MDA-MB-231 cells incubated for 48 hrs by sulforhodamine B assay; in short: as §1
BT-549 = experiment: Growth inhibition of human BT-549 cells incubated for 48 hrs by sulforhodamine B assay; in short: as §1
T47D = experiment: Growth inhibition of human T47D cells incubated for 48 hrs by sulforhodamine B assay; in short: as §3
MDA-MB-468 = experiment: Growth inhibition of human MDA-MB-468 cells incubated for 48 hrs by sulforhodamine B assay; in short: as §1

## COc1cc2nc(-c3ccc(Cl)cc3)cc(OCCCN3CCCCC3)c2cc1OC
CCRF-CEM
  GI50: 2790 nM
K562
  GI50: 1220 nM
MOLT-4
  GI50: 2040 nM
A549
  GI50: 1900 nM
HOP-62
  GI50: 2370 nM
HOP-92
  GI50: 1020 nM
NCI-H226
  GI50: 1120 nM
NCI-H23
  GI50: 2950 nM
NCI-H322M
  GI50: 4420 nM
NCI-H522
  GI50: 3280 nM
COLO 205
  GI50: 582 nM
HCT-116
  GI50: 828 nM
HCT-29
  GI50: 492 nM
SW-620
  GI50: 3090 nM
SF-268
  GI50: 3200 nM
SF-295
  GI50: 1210 nM
SF-539
  GI50: 2570 nM
SNB-19
  GI50: 2980 nM
SNB-75
  GI50: 1980 nM
U-251
  GI50: 1890 nM
Malme-3M
  GI50: 1740 nM
M14
  GI50: 412 nM
MDA-MB-435
  GI50: 2440 nM
SK-MEL-28
  GI50: 1450 nM
UACC-257
  GI50: 1920 nM
UACC-62
  GI50: 1940 nM
OVCAR-5
  GI50: 1160 nM
OVCAR-8
  GI50: 1770 nM
NCI/ADR-RES
  GI50: 898 nM
786-0
  GI50: 2620 nM
A498
  GI50: 1400 nM
ACHN
  GI50: 2450 nM
CAKI-1
  GI50: 287 nM
SN12C
  GI50: 946 nM
TK-10
  GI50: 3730 nM
UO-31
  GI50: 1870 nM
PC-3
  GI50: 1740 nM
DU-145
  GI50: 2540 nM
MCF7
  GI50: 1560 nM
MDA-MB-231
  GI50: 666 nM
BT-549
  GI50: 1430 nM
T47D
  GI50: 1310 nM
MDA-MB-468
  GI50: 1390 nM

## COc1cc2nc(-c3ccc(Cl)cc3)cc(OCCCN3CCOCC3)c2cc1OC
CCRF-CEM
  GI50: 3350 nM
K562
  GI50: 2710 nM
MOLT-4
  GI50: 2850 nM
A549
  GI50: 2020 nM
HOP-62
  GI50: 1980 nM
HOP-92
  GI50: 1360 nM
NCI-H226
  GI50: 997 nM
NCI-H322M
  GI50: > 100000 nM
NCI-H522
  GI50: 2170 nM
COLO 205
  GI50: 620 nM
HCT-116
  GI50: 1590 nM
HCT-29
  GI50: 610 nM
SW-620
  GI50: 3570 nM
SF-295
  GI50: 1080 nM
SF-539
  GI50: 2990 nM
SNB-75
  GI50: 2060 nM
U-251
  GI50: 1920 nM
Malme-3M
  GI50: 2010 nM
M14
  GI50: 545 nM
MDA-MB-435
  GI50: 1900 nM
SK-MEL-28
  GI50: 1520 nM
UACC-257
  GI50: 1920 nM
UACC-62
  GI50: 2260 nM
OVCAR-5
  GI50: 1580 nM
OVCAR-8
  GI50: 2150 nM
NCI/ADR-RES
  GI50: 1150 nM
786-0
  GI50: 1940 nM
A498
  GI50: 1590 nM
ACHN
  GI50: 3640 nM
CAKI-1
  GI50: 305 nM
SN12C
  GI50: 1300 nM
UO-31
  GI50: 1780 nM
PC-3
  GI50: 2630 nM
MCF7
  GI50: 2490 nM
MDA-MB-231
  GI50: 1010 nM
BT-549
  GI50: 2590 nM
T47D
  GI50: 1960 nM
MDA-MB-468
  GI50: 1830 nM

## COc1cc2nc(-c3ccc(Cl)cc3)cc(OCCCN3CCC(O)CC3)c2cc1OC
CCRF-CEM
  GI50: 2650 nM
K562
  GI50: 1630 nM
MOLT-4
  GI50: 1800 nM
A549
  GI50: 2200 nM
HOP-62
  GI50: 1980 nM
HOP-92
  GI50: 1250 nM
NCI-H226
  GI50: 1390 nM
NCI-H23
  GI50: 2830 nM
NCI-H322M
  GI50: 3220 nM
NCI-H522
  GI50: 2190 nM
COLO 205
  GI50: 532 nM
HCT-116
  GI50: 1440 nM
HCT-29
  GI50: 700 nM
SW-620
  GI50: 3050 nM
SF-268
  GI50: 3360 nM
SF-295
  GI50: 1660 nM
SF-539
  GI50: 2280 nM
SNB-19
  GI50: 3190 nM
SNB-75
  GI50: 1760 nM
U-251
  GI50: 2810 nM
Malme-3M
  GI50: 1890 nM
M14
  GI50: 591 nM
MDA-MB-435
  GI50: 2050 nM
SK-MEL-28
  GI50: 1490 nM
UACC-257
  GI50: 2060 nM
UACC-62
  GI50: 1900 nM
OVCAR-5
  GI50: 1160 nM
OVCAR-8
  GI50: 2000 nM
NCI/ADR-RES
  GI50: 925 nM
786-0
  GI50: 3310 nM
A498
  GI50: 1520 nM
ACHN
  GI50: 2430 nM
CAKI-1
  GI50: 416 nM
SN12C
  GI50: 1260 nM
TK-10
  GI50: 2140 nM
UO-31
  GI50: 1720 nM
PC-3
  GI50: 2020 nM
DU-145
  GI50: 2780 nM
MCF7
  GI50: 1600 nM
MDA-MB-231
  GI50: 665 nM
BT-549
  GI50: 2790 nM
T47D
  GI50: 2260 nM
MDA-MB-468
  GI50: 1560 nM
